Laboratory results as given in ChEMBL document CHEMBL1255569, “Synthesis of ester prodrugs of 9-(S)-[3-hydroxy-2-(phosphonomethoxy)propyl]-2,6-diaminopurine (HPMPDAP) as anti-poxvirus agents” (J Med Chem, 2010).

What was measured:
[1] = Cytotoxicity against HEL assessed as change in cell morphology; type: cell-based; conditions: human, HEL cells
In short: (§1)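 Microscopic inspection of cultures exposed to test compounds. MCC is the minimum compound concentration causing a microscopically detectable alteration of cell morphology.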

Human betaherpesvirus 6 = assay: Antiviral activity against Human herpesvirus 6 infected in HEL assessed as reduction in virus-induce cytopathicity; type: functional, organism-based
Human betaherpesvirus 5 [2] = assay: Antiviral activity against Human cytomegalovirus Davis infected in HEL assessed as reduction in virus-induce cytopathicity; type: functional, organism-based; conditions: Human betaherpesvirus 5, Davis
[3] = Cytotoxicity against human HSB2 cells assessed as change in cell morphology; type: cell-based, CCRF-HSB-2; in short: as §1
Human alphaherpesvirus 3 [4] = assay: Antiviral activity against acyclovir-resistant VZV OKA infected in HEL assessed as reduction in virus-induce cytopathicity; conditions: Human alphaherpesvirus 3, OKA
Vaccinia virus = assay: Antiviral activity against Vaccinia virus infected in HEL assessed as reduction in virus-induce cytopathicity; type: functional, organism-based; conditions: Orthopoxvirus vaccinia
Human alphaherpesvirus 2 = assay: Antiviral activity against […] infected in HEL assessed as reduction in virus-induce cytopathicity; type: functional, organism-based; conditions: Human alphaherpesvirus 2, strain G
Human betaherpesvirus 5 [5] = assay: Antiviral activity against Human cytomegalovirus AD169 infected in HEL assessed as reduction in virus-induce cytopathicity; type: functional, organism-based; conditions: Human betaherpesvirus 5, AD169
Human alphaherpesvirus 1 [6] = assay: Antiviral activity against acyclovir-resistant HSV1 KOS infected in HEL assessed as reduction in virus-induce cytopathicity; type: functional, organism-based; conditions: Human alphaherpesvirus 1, KOS
Human alphaherpesvirus 1 [7] = assay: Antiviral activity against HSV1 KOS infected in HEL assessed as reduction in virus-induce cytopathicity; type: functional, organism-based; conditions: Human alphaherpesvirus 1, KOS
Human alphaherpesvirus 3 [8] = assay: Antiviral activity against acyclovir-resistant VZV 07/1 infected in HEL assessed as reduction in virus-induce cytopathicity; conditions: Human alphaherpesvirus 3, 07/1
[9] = Cytotoxicity against HEL; type: cell-based; conditions: human, HEL cells
In short: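 HEL cells were seeded at 5 × 10³ cells/well and allowed to proliferate for 24 h, then given medium with graded compound concentrations. After 3 days at 37 °C, cells were counted with a Coulter counter. CC50 (μM) is the concentration halving proliferation relative to untreated controls, estimated from plots of cell number (% of control) against concentration.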

SMILES | MCC [1] | EC50 (Human betaherpesvirus 6) | EC50 (Human betaherpesvirus 5 [2]) | MCC [3] | EC50 (Human alphaherpesvirus 3 [4]) | EC50 (Vaccinia virus) | EC50 (Human alphaherpesvirus 2) | EC50 (Human betaherpesvirus 5 [5]) | EC50 (Human alphaherpesvirus 1 [6]) | EC50 (Human alphaherpesvirus 1 [7]) | EC50 (Human alphaherpesvirus 3 [8]) | CC50 [9] | MCC [9] | CC50 [1]
Nc1nc(N)c2ncn(C[C@@H](CO)OCP(=O)(O)OCC(F)(F)F)c2n1 | > 250 µM | > 62 µM | 54.2 µM | > 62 µM | 2.27 µM | 7.95 µM | 10.7 µM | 44 µM | 5 µM | 5.6 µM | 430 nM | > 250 µM |  | 
Nc1nc2c(ncn2COCCO)c(=O)[nH]1 [ACYCLOVIR] | > 444 µM |  |  |  |  |  | 0.3 µM |  | 125 µM |  |  |  | 1.58 mM | 
Nc1ccn(C[C@@H](CO)OCP(=O)(O)O)c(=O)n1 [CIDOFOVIR] | ≥ 317 µM |  | 0.79 µM |  | 0.13 µM | 7.3 µM | 2.19 µM | 1.14 µM | 1.37 µM | 1.62 µM | 110 nM | 511 µM |  | 
Nc1nc(N)c2ncn(C[C@H]3COP(=O)(O)CO3)c2n1 | > 333 µM |  | 10 µM |  | 0.37 µM | 0.53 µM | 4.33 µM | 15 µM | 3.6 µM | 3.6 µM | 770 nM | > 333 µM |  | 
CC(C)OC(=O)[C@@H](CO[P@@]1(=O)CO[C@@H](Cn2cnc3c(N)nc(N)nc32)CO1)NC(=O)[C@@H](N)C(C)C | > 177 µM | > 177 µM | 22.1 µM | > 177 µM | 1.06 µM | 2.62 µM | 1.42 µM | 15.2 µM | 7.1 µM | 7.97 µM | 250 nM | 148 µM |  | 
CCCCCCCCCCCCCCCCCCOCCOP(=O)(O)CO[C@H](CO)Cn1cnc2c(N)nc(N)nc21 | ≥ 6.3 µM | 34.6 µM | 0.0094 µM | ≥ 39.3 µM | 0.0013 µM | 0.00074 µM | 0.0022 µM | 0.041 µM | 0.00085 µM | 0.0008 µM | 0.08 nM | 18.8 µM |  | 
CCCCOC(=O)c1ccccc1OP1(=O)CO[C@@H](Cn2cnc3c(N)nc(N)nc32)CO1 (some centres not stated) | 103 µM | > 205 µM | 6.8 µM | ≥ 205 µM | 0.53 µM | 2.3 µM | 3.76 µM | 11.5 µM | 3.1 µM | 5.36 µM | 120 nM | 168 µM |  | 
Nc1nc(N)c2ncn(C[C@H]3COP(=O)(OCC(F)(F)F)CO3)c2n1 (some centres not stated) | > 239 µM | 177 µM | 24.4 µM | > 239 µM | 0.62 µM | 2.08 µM | 1.91 µM | 19.1 µM | 4.78 µM | 6.57 µM | 170 nM | ≥ 219 µM |  | 
Nc1nc2c(ncn2COC(CO)CO)c(=O)[nH]1 [GANCICLOVIR] | ≥ 392 µM |  | 10.2 µM |  |  |  |  | 9.4 µM |  |  |  | 1080 µM |  | 
CC(C)(C)C(=O)OCO[P@]1(=O)CO[C@@H](Cn2cnc3c(N)nc(N)nc32)CO1 | ≥ 231 µM | 14.6 µM | 15.5 µM | 64.7 µM | 0.72 µM | 0.37 µM | 1.78 µM | 14 µM | 3.33 µM | 1.83 µM | 160 nM | > 222 µM |  | 
CC(C)(C)C(=O)OCOP(=O)(O)CO[C@H](CO)Cn1cnc2c(N)nc(N)nc21 | > 227 µM | 30.6 µM | 11.6 µM | 227 µM | 0.79 µM | 1.63 µM | 3.15 µM | 12.9 µM | 2.95 µM | 2.76 µM | 340 nM | ≥ 227 µM |  | 
CCCCCCCCCCCCCCCCOCCO[P@@]1(=O)CO[C@@H](Cn2cnc3c(N)nc(N)nc32)CO1 | 35.2 µM | > 44 µM | 0.005 µM | 0.5 µM | 0.0018 µM | 0.0026 µM | 0.008 µM | 0.011 µM | 0.007 µM | 0.01 µM | 0.18 nM | 30 µM |  | 
CCCCCCCCCCCCCCCCOCCO[P@]1(=O)CO[C@@H](Cn2cnc3c(N)nc(N)nc32)CO1 | 35.2 µM | > 44 µM | 0.008 µM | 0.5 µM | 0.004 µM | 0.0035 µM | 0.026 µM | 0.015 µM | 0.017 µM | 0.026 µM | 0.7 nM | 28.1 µM |  | 
CCCCCCCCCCCCCCCCOCCCOP(=O)(O)CO[C@H](CO)Cn1cnc2c(N)nc(N)nc21 | ≥ 6.4 µM | 10.3 µM | 0.0037 µM | 40 µM | 0.0027 µM | 0.00074 µM | 0.0071 µM | 0.021 µM | 0.0027 µM | 0.0045 µM | 0.21 nM | ≥ 161 µM |  | 
Nc1nc(N)c2ncn(C[C@@H](CO)OCP(=O)(O)O)c2n1 | > 314 µM | 17.6 µM | 6.4 µM | 126 µM | 0.22 µM | 0.5 µM | 2.83 µM | 11.2 µM | 1.35 µM | 2.86 µM | 8.2 nM | > 314 µM |  | 
CC(C)OC(=O)[C@@H](CO[P@]1(=O)CO[C@@H](Cn2cnc3c(N)nc(N)nc32)CO1)NC(=O)[C@@H](N)C(C)C | ≥ 177 µM | > 177 µM | 7.1 µM | 177 µM | 0.73 µM | 2.02 µM | 2.3 µM | 12 µM | 3.52 µM | 5.58 µM | 200 nM | 159 µM |  | 
CCCCCCCCCCCCCCCCOCCCOP1(=O)CO[C@@H](Cn2cnc3c(N)nc(N)nc32)CO1 (some centres not stated) | 6.9 µM | 0.16 µM | 0.021 µM | 8.6 µM | 0.012 µM | 0.011 µM | 0.053 µM | 0.034 µM | 0.053 µM | 0.031 µM | 1.7 nM | 13.7 µM |  | 
O=c1[nH]c(=O)n([C@H]2C[C@H](O)[C@@H](CO)O2)cc1/C=C/Br [BRIVUDINE] |  |  |  |  | 0.016 µM |  | 75.3 µM |  | > 150 µM | 0.03 µM | 137000 nM | 339 µM |  | > 300 µM
CCCCCCCCCCCCCCCCCCOCCO[P@@]1(=O)CO[C@@H](Cn2cnc3c(N)nc(N)nc32)CO1 | 6.7 µM | > 42 µM | 0.008 µM | 0.5 µM | 0.0047 µM | 0.005 µM | 0.011 µM | 0.027 µM | 0.007 µM | 0.013 µM | 0.7 nM | 15.1 µM |  | 
CC(C)(C)C(=O)OCOP1(=O)CO[C@@H](Cn2cnc3c(N)nc(N)nc32)CO1 (some centres not stated) | ≥ 231 µM | 7.63 µM | 6.8 µM | 62.5 µM | 0.3 µM | 0.183 µM | 1.34 µM | 6.94 µM | 2.41 µM | 2.22 µM | 93 nM | ≥ 201 µM |  | 
CCCCCCCCCCCCCCCCCCOCCO[P@]1(=O)CO[C@@H](Cn2cnc3c(N)nc(N)nc32)CO1 | 6.7 µM | > 42 µM | 0.0034 µM | 0.5 µM | 0.045 µM | 0.052 µM | 0.037 µM | 0.015 µM | 0.017 µM | 0.03 µM | 10 nM | 129 µM |  | 
